Laboratory results from ChEMBL document CHEMBL1156875, “Anti-influenza drug discovery: structure-activity relationship and mechanistic insight into novel angelicin derivatives” (J Med Chem, 2010).
Activity calls are given as the source filed them. No cut-off for these calls is given here.

Experiments:
Influenza B virus [1] = assay: Antiviral activity against human influenza B virus B/TW/710/05 in MDCK cells assessed as reduction of virus-induced cytopathic; assay type: functional, organism-based; conditions: B/TW/710/05, MDCK
Procedure, shortened: (§1)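 MDCK cells (1.1 × 10^5 cells/mL in DMEM + 10% FBS) grown 24-30 h at 37 C to about 90% confluency. Virus (100 TCID50) premixed with serially diluted compound, adsorbed 1 h at 37 C. Overlay of serum-free DMEM with trypsin 2.5 μg/mL and 0.1% DMSO, then 72 h at 37 C. Formaldehyde fixation, crystal violet stain, A570. IC50 = 50% CPE reduction versus virus control. Triplicate, at least two runs.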

Influenza A virus [2] = assay: Antiviral activity against human influenza A virus A/WSN/33 (H1N1) in MDCK cells assessed as reduction of plaque formation at 100 nM; assay type: functional, organism-based; conditions: A/WSN/1933(H1N1)
Procedure, shortened: (§2)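 Six-well MDCK monolayers (5.5 × 10^5 cells/well, overnight) infected with about 125 PFU/well of A/WSN/33 with or without compound, adsorbed 1 h at 37 C, then washed with HBSS. Agarose 0.3% overlay in trypsin-containing serum-free medium carrying the same compound level, 48 h at 37 C, 5% CO2. Fixed, crystal violet stained, plaques counted relative to virus control.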

Influenza B virus [3] = assay: Antiviral activity against human influenza B virus B/TW/70325/05 in MDCK cells assessed as reduction of virus-induced cytopathic; assay type: functional, organism-based; conditions: B/TW/70325/05, MDCK; procedure, shortened: as §1
Influenza A virus [4] = assay: Antiviral activity against human influenza A virus A/WSN/33 (H1N1) in MDCK cells assessed as reduction of M1 protein by immunofluorescence microscopic analysis; assay type: functional, organism-based; conditions: A/WSN/1933(H1N1)
Procedure, shortened: (§3)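 Influenza-infected MDCK cells examined by immunofluorescence microscopy with anti-dsRNA, anti-NP and anti-M1 antibodies to visualise viral RNA and proteins.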

Influenza A virus [5] = assay: Antiviral activity against human influenza A virus A/TW/141/04 (H1N1) in MDCK cells assessed as reduction of virus-induced cytopathic effect; assay type: functional, organism-based; procedure, shortened: as §1
Influenza A virus [6] = assay: Antiviral activity against human influenza A virus A/WSN/33 (H1N1) in MDCK cells assessed as reduction of plaque formation at 20 nM; assay type: functional, A/WSN/1933(H1N1); parameters: scale not given: the % may be the effect or the level left; procedure, shortened: as §2
[7] = Cytotoxicity against MDCK cells after 72 hrs; assay type: cell-based, Canis lupus familiaris; conditions: dog
Procedure, shortened: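 Uninfected MDCK monolayers (seeded at 1.1 × 10^5 cells/mL, grown 24-30 h to about 90% confluency) exposed to graded compound concentrations for 72 h at 37 C. Read by formaldehyde fixation, 0.1% crystal violet staining and absorbance at 570 nm. CC50 = concentration reducing viability to 50% of control. Triplicate, repeated at least twice.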

Influenza A virus [8] = assay: Antiviral activity against human influenza A virus A/WSN/33 (H1N1) in MDCK cells assessed as prevention of progeny formation after 4 to 8 hrs by time-of-addition study; assay type: functional, organism-based; conditions: A/WSN/1933(H1N1)
Procedure, shortened: (§4)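 MDCK (2.4 × 10^5 cells/well, six-well) infected at MOI 0.001 on ice for 1 h, washed, fresh medium set as 0 h pi. Compound at 1 μM present only during −1 to 0, 0-2, 2-4, 4-6 or 6-8 h, then washed off. Incubated in fresh medium to 12 h pi; supernatant virus yield titrated by plaque assay.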

Influenza A virus [9] = assay: Antiviral activity against human influenza A virus A/WSN/33 (H1N1) in MDCK cells assessed as reduction of dsRNA by immunofluorescence microscopic analysis; assay type: functional, organism-based; conditions: A/WSN/1933(H1N1); procedure, shortened: as §3
Influenza A virus [10] = assay: Antiviral activity against human influenza A virus A/WSN/33 (H1N1) in MDCK cells assessed as reduction of NP protein by immunofluorescence microscopic analysis; assay type: functional, organism-based; conditions: A/WSN/1933(H1N1); procedure, shortened: as §3
Influenza A virus [11] = assay: Antiviral activity against human influenza A virus A/TW/3446/04 (H3N2) in MDCK cells assessed as reduction of virus-induced cytopathic effect; assay type: functional, organism-based; procedure, shortened: as §1
Influenza A virus [12] = assay: Antiviral activity against human influenza A virus A/WSN/33 (H1N1) in MDCK cells assessed as reduction of virus-induced cytopathic effect; assay type: functional, organism-based; conditions: A/WSN/1933(H1N1); procedure, shortened: as §1
Influenza B virus [13] = assay: Antiviral activity against human influenza B virus B/TW/99/07 in MDCK cells assessed as reduction of virus-induced cytopathic; assay type: functional, organism-based; conditions: B/TW/99/07, MDCK; procedure, shortened: as §1
Influenza A virus [14] = assay: Antiviral activity against human influenza A virus A/WSN/33 (H1N1) in MDCK cells assessed as prevention of progeny formation up to 4 hrs by time-of-addition study; assay type: functional, organism-based; conditions: A/WSN/1933(H1N1); procedure, shortened: as §4
Influenza A virus [15] = assay: Antiviral activity against human influenza A virus A/WSN/33 (H1N1) assessed as inhibition of guinea pig red blood cells at 25 uM by hemagglutinination inhibition assay; assay type: functional, organism-based; conditions: A/WSN/1933(H1N1)
Procedure, shortened: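 Hemagglutination inhibition format: A/WSN/33 attachment to guinea pig red blood cells tested with compound at 25 μM.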

## Cc1cc(=O)oc2c1ccc1oc(C(=O)c3cccs3)c(-c3ccccc3)c12
Influenza B virus [1]
  IC50: 90 nM
Influenza A virus [2]
  Activity: Active
Influenza B virus [3]
  IC50: 90 nM
Influenza A virus [4]
  Activity: Active
Influenza A virus [5]
  IC50: 90 nM
Influenza A virus [6]
  Activity: 50%
[7]
  CC50 at 72 h: > 25000 nM
Influenza A virus [8]
  Activity: inactive
Influenza A virus [9]
  Activity: Active
Influenza A virus [10]
  Activity: Active
Influenza A virus [11]
  IC50: 150 nM
Influenza A virus [12]
  IC50: 70 nM
Influenza B virus [13]
  IC50: 40 nM
Influenza A virus [14]
  Activity: Active
Influenza A virus [15]
  Activity: inactive

## CC(=O)N[C@H]1[C@H]([C@H](O)[C@H](O)CO)OC(C(=O)O)=C[C@@H]1NC(=N)N [ZANAMIVIR]
Influenza B virus [1]
  IC50: 30 nM
Influenza B virus [3]
  IC50: 20 nM
Influenza A virus [5]
  IC50: 350 nM
Influenza A virus [11]
  IC50: 30 nM
Influenza A virus [12]
  IC50: 60 nM
Influenza B virus [13]
  IC50: 100 nM

## Cc1cc(=O)oc2c1ccc1oc(C(=O)c3ccsc3)c(-c3ccccc3)c12
[7]
  CC50 at 72 h: > 25000 nM
Influenza A virus [12]
  IC50: 150 nM

## CCOc1cccc(C(=O)c2oc3ccc4c(C)cc(=O)oc4c3c2-c2ccccc2)c1
[7]
  CC50 at 72 h: > 25000 nM
Influenza A virus [12]
  IC50: 120 nM

## Cc1cc(=O)oc2c1ccc1oc(C(=O)c3ccccc3)c(-c3cc(Br)cc(Br)c3)c12
[7]
  CC50 at 72 h: > 25000 nM
Influenza A virus [12]
  IC50: 100 nM

## CCCCOc1cccc(C(=O)c2oc3ccc4c(C)cc(=O)oc4c3c2-c2ccccc2)c1
[7]
  CC50 at 72 h: > 25000 nM
Influenza A virus [12]
  IC50: 80 nM

## O=C(c1ccccc1)c1oc2ccc3c(-c4ccccc4)cc(=O)oc3c2c1-c1ccccc1
[7]
  CC50 at 72 h: > 25000 nM
Influenza A virus [12]
  IC50: > 25000 nM

## O=C(c1ccccc1)c1oc2ccccc2c1-c1ccccc1
[7]
  CC50 at 72 h: 5270 nM
Influenza A virus [12]
  IC50: > 25000 nM

## Cc1cc(=O)oc2c1ccc1oc(-c3ccccc3)c(-c3ccccc3)c12
[7]
  CC50 at 72 h: > 25000 nM
Influenza A virus [12]
  IC50: > 25000 nM
